{"source": "the EternaBench riboswitch data", "tested_on": "MS2 coat protein", "assay": "apparent Kd, MS2 coat protein; higher = weaker binding; RNA-MaP array; tryptophan 2.4 mM where present", "method_in_brief": "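The apparent Kd is reported as the median of filtered per-cluster binding-curve fits. To get these curves, designs transcribed by stalled E. coli RNA polymerase on Illumina sequencing-chip clusters were titrated with SNAP-549-labelled MS2 coat protein from 0.7 or 1.5 nM, doubling to 3 µM. Titrations were run without and then with constant ligand in 100 mM Tris-HCl pH 7.5, 80 mM KCl, 4 mM MgCl2, BSA, DTT, yeast tRNA and Tween-20, and green signal was normalised to red-channel RNA signal and control-cluster median Fmax.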", "key": {"[1]": {"conditions": "designed as: OFF switch for tryptophan, no ligand"}, "[2]": {"conditions": "ligand present: tryptophan, designed as: OFF switch for tryptophan"}, "[3]": {"conditions": "designed as: ON switch for tryptophan, no ligand"}, "[4]": {"conditions": "ligand present: tryptophan, designed as: ON switch for tryptophan"}}, "data": [{"sequence": "GUAGCGACGGCGGCCGCCACUCACAGGUGAGGGUAGACCAACCUUCACAUGAGGAUCACCCAUGUGAGGACCGGGCUGUCGCUAC", "values": [{"measurement": "apparent Kd", "setting": "[1]", "value": 90.9, "unit": "nM"}, {"measurement": "apparent Kd", "setting": "[2]", "value": 146, "unit": "nM"}]}, {"sequence": "ACAUGAGCAUCAGCCAUGUGUAUGACAUGACGAGGACCGGUACGGCCGCCACUCGACAUGAGGAUCACCCAUGUUGAGGAUCACA", "values": [{"measurement": "apparent Kd", "setting": "[1]", "value": 10.9, "unit": "nM"}, {"measurement": "apparent Kd", "setting": "[2]", "value": 14.7, "unit": "nM"}]}, {"sequence": "AAUAAUAAGGCGGCCGCCACUACACAUGAGGAUCACCCAUGUCUCGCGGGCUUGCGUUGGGAUUGUAGGACCGGGCCAAUAAUAA", "values": [{"measurement": "apparent Kd", "setting": "[1]", "value": 26.7, "unit": "nM"}, {"measurement": "apparent Kd", "setting": "[2]", "value": 20.3, "unit": "nM"}]}, {"sequence": "UGUACCAUGUCGGCCGCCACUCAUGAUAAACAUGAGGAUCACCCAUGUGGCGUCAAAGACGCUAUGAGGACCGGGACAUGGUACU", "values": [{"measurement": "apparent Kd", "setting": "[3]", "value": 13.2, "unit": "nM"}, {"measurement": "apparent Kd", "setting": "[4]", "value": 10.6, "unit": "nM"}]}, {"sequence": "CCUCAUGAACAUGAGGAUCACCCAUGUACACGAGGACCGGUACGGCCGCCACUCGAAUAAGCUAAAUAUAAAUAAUAAUAAUAGC", "values": [{"measurement": "apparent Kd", "setting": "[1]", "value": 16.9, "unit": "nM"}, {"measurement": "apparent Kd", "setting": "[2]", "value": 37.6, "unit": "nM"}]}, {"sequence": "GGAUGCGGCACGGCCGCCACUGCGGUGGUGUGACAUGAGGAUCACCCAUGUUGUCAUGCGGCCCUUAGGACCGGGUGGCGUGUCC", "values": [{"measurement": "apparent Kd", "setting": "[1]", "value": 46.4, "unit": "nM"}, {"measurement": "apparent Kd", "setting": "[2]", "value": 47, "unit": "nM"}]}, {"sequence": "CUAUAAGUACCGGUCCUCAGAUCCUCAUGACGAGGACCGGUACGGCCGCCACUCGAAACAUGAGGAUCACCCAUGUAAUAAUAAU", "values": [{"measurement": "apparent Kd", "setting": "[1]", "value": 18.3, "unit": "nM"}, {"measurement": "apparent Kd", "setting": "[2]", "value": 18.6, "unit": "nM"}]}, {"sequence": "UUAUGCAGGUCGGCCGCCACUACACACAUGAGGAUCACCCAUGUAGUUACUGGGUGAAGUGGCAGUAGGACCGGGACCUGCAUAC", "values": [{"measurement": "apparent Kd", "setting": "[3]", "value": 553, "unit": "nM"}, {"measurement": "apparent Kd", "setting": "[4]", "value": 316, "unit": "nM"}]}]}
